Assay results reported in ChEMBL document CHEMBL1151981, “Bioactive pyridine-N-oxide disulfides from Allium stipitatum” (J Nat Prod, 2009).
Values after ≈ are worked out from the molar mass of the structure shown. Active and inactive are the calls of the source. The calls are words filed in the database; no cut-off is given here.

Columns and labels:
[1] = test system: Staphylococcus aureus; test: Antibacterial activity against Staphylococcus aureus EMRSA15 after 72 hrs; format: functional; details: EMRSA15, 72 h
Outline: (§1)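 S. aureus strains tested in a MIC assay; norfloxacin and oxacillin used as positive controls.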

[2] = test system: Staphylococcus aureus; test: Antibacterial activity against Staphylococcus aureus SA1199B overexpressing NorA efflux pump after 72 hrs; format: functional
[3] = test system: Mycolicibacterium smegmatis; test: Antibacterial activity against Mycobacterium smegmatis after 72 hrs; format: functional
Outline: (§2)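 Fast-growing mycobacteria obtained from NCTC; cultures grown on Columbia blood agar with 7% defibrinated horse blood at 37 °C for 72 h before MIC determination. Ethambutol and isoniazid served as positive controls.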

[4] = test system: Staphylococcus aureus; test: Antibacterial activity against tetracycline-effluxing Staphylococcus aureus XU212 after 72 hrs; format: functional; details: XU212, 72 h; outline: as §1
[5] = test system: Mycolicibacterium phlei; test: Antibacterial activity against Mycobacterium phlei after 72 hrs; format: functional; outline: as §2
[6] = test system: Mycolicibacterium fortuitum; test: Antibacterial activity against Mycobacterium fortuitum after 72 hrs; format: functional; outline: as §2
[7] = test system: Mycobacterium tuberculosis; test: Upregulation of clpB RNA expression in Mycobacterium tuberculosis H37Rv ATCC 27294 at 2 to 10 ug/ml after 6 hrs by microarray analysis; format: functional, organism-based
Outline: (§3)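 H37Rv grown in 7H9 with 0.2% glycerol, 0.5% BSA fraction V, 0.05% Tween 80, 0.08% NaCl and 0.2% glucose to OD650 0.3. Treated with 2, 5 or 10 µg/mL compound, or matching DMSO, for 6 h. RNA isolated, labelled cDNA hybridised to microarrays. Predictive genes found by class prediction analysis.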

[8] = test system: Mycobacterium tuberculosis; test: Antibacterial activity against Mycobacterium tuberculosis infected in GKO C57BL/6 mouse assessed as bacterial number in spleen at 30 mg/kg/day administered 14 days postinfection via oral gavage for nine consecutive days measured on day 24 postinfection; format: functional
Outline: (§4)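 Female GKO C57BL/6 mice, 8–10 weeks old, infected by low-dose aerosol with M. tuberculosis Erdman (50–100 CFU uptake confirmed day 1). Daily oral gavage in 0.5% methyl cellulose from day 14 for nine consecutive days; isoniazid given at 25 mg/kg/day. Five mice per group, with untreated and pretreatment controls. Lung and spleen CFU log-transformed; one-way ANOVA with Tukey test.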

[9] = test system: Mycobacterium tuberculosis; test: Antibacterial activity against Mycobacterium tuberculosis H37Rv ATCC 27294 assessed as decrease in viable bacterial counts at 0.01 to 5 ug/ml after 14 days by spot-culture growth inhibition assay; format: functional, organism-based
Outline: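 Mid-exponential cultures (BCG rotated in 7H9/ADC/Tween 80; H37Rv standing in 7H9/OADC/Tween 80) diluted to 10³ cells/mL. 5 µL spotted onto 7H10 agar with 10% OADC containing compound at 0.01, 0.1, 0.5, 1 and 5 µg/mL. Incubated at 37 °C for 14 days. MIC taken as lowest concentration with no growth; no-compound well as growth control.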

[10] = test system: Mus musculus; test: Toxicity in C57BL/6 mouse assessed as adverse effect at 30 mg/kg administered as single dose via oral gavage for 3 days measured after 3 days post final dose; format: organism-based; parameters: dose 30 mg/kg, route oral; details: in vivo, 72 h
[11] = test system: Mus musculus; test: Toxicity in C57BL/6 mouse assessed as lethality at 300 mg/kg administered as single dose via oral gavage for 3 days measured 3 days after final dose; format: organism-based; parameters: dose 300 mg/kg, route oral; details: in vivo, 72 h
Outline: (§5)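 Female C57BL/6 mice, three per dose, got a single oral gavage dose of 30, 100 or 300 mg/kg. Observed at 4 and 6 h after dosing, then twice daily for 1 week. The tabulated data describe 3-day dosing.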

[12] = Toxicity in C57BL/6 mouse assessed as maximum tolerated dose administered as single dose via oral gavage for 3 days measured 6 hrs after final dose; format: organism-based; details: in vivo; outline: as §5
[13] = test system: Mycobacterium tuberculosis; test: Upregulation of Rv1334 RNA expression in Mycobacterium tuberculosis H37Rv ATCC 27294 at 2 to 10 ug/ml after 6 hrs by microarray analysis; format: functional, organism-based; outline: as §3
[14] = test system: Mycobacterium tuberculosis; test: Effect on trxC RNA expression in Mycobacterium tuberculosis H37Rv ATCC 27294 at 2 to 10 ug/ml after 6 hrs by microarray analysis; format: functional, organism-based; outline: as §3
[15] = test system: Mycobacterium tuberculosis; test: Upregulation of Rv3463 RNA expression in Mycobacterium tuberculosis H37Rv ATCC 27294 at 2 to 10 ug/ml after 6 hrs by microarray analysis; format: functional, organism-based; outline: as §3
[16] = test system: Mycobacterium tuberculosis; test: Antibacterial activity against Mycobacterium tuberculosis infected in GKO C57BL/6 mouse assessed as bacterial number in lung at 30 mg/kg/day administered 14 days postinfection via oral gavage for nine consecutive days measured on day 24 postinfection; format: functional; outline: as §4
[17] = Toxicity in C57BL/6 mouse assessed as maximum tolerated dose administered as single dose via oral gavage for 3 days measured 4 hrs after final dose; format: organism-based; details: in vivo; outline: as §5
[18] = test system: A549; test: Cytotoxicity against human A549 cells after 96 hrs by sulforhodamine B assay; format: functional, cell-based; details: A549, 96 h
Outline: (§6)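 SRB assay. Cells seeded at 4000/well in DMEM and allowed to attach overnight at 37 °C, 5% CO2. Exposed in quadruplicate to freshly made compound, 0.1–25 µM, for 96 h. Fixed with ice-cold 10% TCA for 30 min, stained with 0.4% SRB in 1% acetic acid for 15 min. Absorbance read at 540 nm as % of untreated control; IC50 derived from means.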

[19] = test system: Mycobacterium tuberculosis; test: Antibacterial activity against Mycobacterium tuberculosis H37Rv ATCC 27294 assessed as decrease in viable bacterial counts at 1.25 ug/ml after 7 days by spot-culture growth inhibition assay; format: functional
[20] = test system: Mycobacterium tuberculosis; test: Upregulation of dnaJ RNA expression in Mycobacterium tuberculosis H37Rv ATCC 27294 at 2 to 10 ug/ml after 6 hrs by microarray analysis; format: functional, organism-based; outline: as §3
[21] = Cytotoxicity against human WI38 cells after 96 hrs by sulforhodamine B assay; format: cell-based; details: WI-38, 96 h; outline: as §6
[22] = test system: Mycobacterium tuberculosis; test: Upregulation of sigH RNA expression in Mycobacterium tuberculosis H37Rv ATCC 27294 at 2 to 10 ug/ml after 6 hrs by microarray analysis; format: functional, organism-based; outline: as §3
[23] = test system: Mycolicibacterium smegmatis; test: Antibacterial activity against Mycobacterium smegmatis mc2 2700 after 72 hrs; format: functional; details: mc2 2700, 72 h
[24] = test system: Mycobacterium tuberculosis; test: Upregulation of hsp RNA expression in Mycobacterium tuberculosis H37Rv ATCC 27294 at 2 to 10 ug/ml after 6 hrs by microarray analysis; format: functional, organism-based; outline: as §3
[25] = test system: Mycobacterium tuberculosis; test: Upregulation of Rv1335 RNA expression in Mycobacterium tuberculosis H37Rv ATCC 27294 at 2 to 10 ug/ml after 6 hrs by microarray analysis; format: functional, organism-based; outline: as §3
[26] = test system: HT-29; test: Cytotoxicity against human HT-29 cells after 96 hrs by sulforhodamine B assay; format: functional, cell-based; details: HT-29, 96 h; outline: as §6
[27] = Toxicity in C57BL/6 mouse assessed as maximum tolerated dose administered as single dose via oral gavage for 3 days measured twice daily for 1 week after final dose; format: organism-based; details: in vivo; outline: as §5
[28] = test system: Mus musculus; test: Toxicity in C57BL/6 mouse assessed as transient lethargy at 100 mg/kg administered as single dose via oral gavage for 3 days measured 3 days after final dose; format: organism-based; parameters: dose 100 mg/kg, route oral; details: in vivo, 72 h
[29] = test system: Mycobacterium tuberculosis; test: Upregulation of Rv0331 RNA expression in Mycobacterium tuberculosis H37Rv ATCC 27294 at 2 to 10 ug/ml after 6 hrs by microarray analysis; format: functional, organism-based; outline: as §3
[30] = test system: MCF7; test: Cytotoxicity against human MCF7 cells after 96 hrs by sulforhodamine B assay; format: functional, cell-based; details: MCF7, 96 h; outline: as §6
[31] = test system: Mycobacterium tuberculosis; test: Effect on trxB2 RNA expression in Mycobacterium tuberculosis H37Rv ATCC 27294 at 2 to 10 ug/ml after 6 hrs by microarray analysis; format: functional, organism-based; outline: as §3
[32] = test system: Mus musculus; test: Toxicity in C57BL/6 mouse assessed as lethality at 300 mg/kg administered as single dose via oral gavage for 3 days measured 2 days after final dose; format: organism-based; parameters: dose 300 mg/kg, route oral; details: in vivo, 48 h; outline: as §5
[33] = test system: Mycobacterium tuberculosis; test: Upregulation of Rv3054c RNA expression in Mycobacterium tuberculosis H37Rv ATCC 27294 at 2 to 10 ug/ml after 6 hrs by microarray analysis; format: functional, organism-based; outline: as §3
[34] = test system: Mycobacterium tuberculosis; test: Upregulation of dnaK RNA expression in Mycobacterium tuberculosis H37Rv ATCC 27294 at 2 to 10 ug/ml after 6 hrs by microarray analysis; format: functional, organism-based; outline: as §3
[35] = test system: Mycolicibacterium smegmatis; test: Inhibition of fatty acid biosynthesis in Mycobacterium smegmatis assessed as inhibition of [14C]acetate incorporation into soluble lipid at 30 ug/ml treated 2 hrs before [14C]acetate addition measured after 2 hrs of [14C]acetate infusion by whole-cell assay; format: functional, organism-based
Outline: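 Replicating M. smegmatis whole cells exposed to compound at 30 µg/mL for 2 h, then [1-14C]acetate added for a further 2 h. Soluble lipids (mostly fatty acids) extracted and counts per minute compared with untreated control.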

CSSc1cccs1
MIC [1]: > 128 µg/mL | MIC [2]: 128 µg/mL (≈ 789 µM) | MIC [3]: 64 µg/mL (≈ 394 µM) | MIC [4]: > 128 µg/mL | MIC [5]: > 128 µg/mL | MIC [6]: > 128 µg/mL

CSSc1ccc2ccccc2n1
MIC [1]: 4 µg/mL (≈ 19.3 µM) | MIC [2]: 4 µg/mL (≈ 19.3 µM) | MIC [3]: 8 µg/mL (≈ 38.6 µM) | MIC [4]: 4 µg/mL (≈ 19.3 µM) | MIC [5]: 8 µg/mL (≈ 38.6 µM) | MIC [6]: 4 µg/mL (≈ 19.3 µM)

CSSc1ccccn1
MIC [1]: 2 µg/mL (≈ 12.7 µM) | MIC [2]: 2 µg/mL (≈ 12.7 µM) | MIC [3]: 8 µg/mL (≈ 50.9 µM) | MIC [4]: 4 µg/mL (≈ 25.4 µM) | MIC [5]: 16 µg/mL (≈ 102 µM) | MIC [6]: 8 µg/mL (≈ 50.9 µM)

Cc1onc(-c2ccccc2)c1C(=O)N[C@@H]1C(=O)N2[C@@H]1SC(C)(C)[C@@H]2C(=O)O [OXACILLIN]
MIC [1]: 32 µg/mL (≈ 79.7 µM) | MIC [2]: 0.25 µg/mL (≈ 0.623 µM) | MIC [4]: 128 µg/mL (≈ 319 µM)

CSSc1cccc[n+]1[O-]
Activity [7]: Active | MIC [1]: 0.5 µg/mL (≈ 2.89 µM) | log10cfu [8]: 6.17 | Activity [9]: Active | Activity [10]: Non-toxic | Activity [11]: Toxic | MIC [2]: 2 µg/mL (≈ 11.5 µM) | MTD at 6 h [12]: 30 mg/kg | Activity [13]: Active | Activity [14]: Active | MIC [3]: 8 µg/mL (≈ 46.2 µM) | Activity [15]: Active | log10cfu [16]: 8.17 | MTD at 4 h [17]: 30 mg/kg | IC50 [18]: 220 nM | Activity [19]: 99% | Activity [20]: Active | MIC [4]: 1 µg/mL (≈ 5.77 µM) | IC50 [21]: 800 nM | MIC [5]: 2 µg/mL (≈ 11.5 µM) | Activity [22]: Active | MIC [23]: 8 µg/mL (≈ 46.2 µM) | Activity [24]: Active | Activity [25]: Active | IC50 [26]: 1840 nM | MTD at 168 h [27]: 30 mg/kg | Activity [28]: Toxic | Activity [29]: Active | IC50 [30]: 350 nM | Activity [31]: Active | Activity [32]: Toxic | Activity [33]: Active | MIC [6]: 8 µg/mL (≈ 46.2 µM) | Activity [34]: Active | inhibition [35]: Active

CSSc1ccccc1
MIC [1]: > 128 µg/mL | MIC [2]: 128 µg/mL (≈ 819 µM) | MIC [3]: 64 µg/mL (≈ 410 µM) | MIC [4]: > 128 µg/mL | MIC [5]: > 128 µg/mL | MIC [6]: > 128 µg/mL

CSCSSc1cccc[n+]1[O-]
MIC [1]: 0.5 µg/mL (≈ 2.28 µM) | Activity [9]: Active | MIC [2]: 1 µg/mL (≈ 4.56 µM) | MIC [3]: 4 µg/mL (≈ 18.2 µM) | IC50 [18]: 780 nM | MIC [4]: 1 µg/mL (≈ 4.56 µM) | IC50 [21]: 890 nM | MIC [5]: 2 µg/mL (≈ 9.12 µM) | MIC [23]: 4 µg/mL (≈ 18.2 µM) | IC50 [30]: 390 nM | MIC [6]: 8 µg/mL (≈ 36.5 µM)
